ChEMBL document CHEMBL1629486, “Antimicrobial, antitumor and 5α-reductase inhibitor activities of some hydrazonoyl substituted pyrimidinones” (Eur J Med Chem, 2010)

Tests used:
MCF7 = assay: Growth inhibition of human MCF7 cells assessed as cell growth at 1 M after 48 hrs by sulforhodamine B assay; type: functional; design: scale not given: the % may be the effect or the level left
How it was run: (§1)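 NCI 60-cell screen at a single high dose. Cells are grown in RPMI 1640 with 5% FBS and 2 mM L-glutamine, then plated at 5000–40,000 cells/well and held 24 h at 37 °C in 5% CO2 at 100% humidity. Drug is then added and plates are incubated another 48 h, with SRB staining as read-out. Results are given as growth percent (100 = no inhibition, 0 = no net growth, negative = lethality).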

ACHN = assay: Growth inhibition of human ACHN cells assessed as cell growth at 1 M after 48 hrs by sulforhodamine B assay; type: functional; design: scale not given: the % may be the effect or the level left; how it was run: as §1
SN12C = assay: Growth inhibition of human SN12C cells assessed as cell growth at 1 M after 48 hrs by sulforhodamine B assay; type: functional; design: scale not given: the % may be the effect or the level left
How it was run: (§2)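 NCI 60-cell panel screen, single dose (1.0 M as printed). Cells grown in RPMI 1640 with 5% fetal bovine serum and 2 mM L-glutamine, seeded at 5000–40,000 cells/well, preincubated 24 h at 37 °C in 5% CO2 at 100% humidity, then exposed to compound for 48 h. Sulforhodamine B staining read-out. Result given as growth percent: 100 = no inhibition, 0 = no net growth, negative = lethality.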

OVCAR-8 = assay: Growth inhibition of human OVCAR8 cells assessed as cell growth at 1 M after 48 hrs by sulforhodamine B assay; type: functional; design: scale not given: the % may be the effect or the level left; how it was run: as §1
[1] = Growth inhibition of human Hs 578T cells assessed as cell growth at 1 M after 48 hrs by sulforhodamine B assay; type: functional; design: scale not given: the % may be the effect or the level left; how it was run: as §1
OVCAR-4 = assay: Growth inhibition of human OVCAR4 cells assessed as cell growth at 1 M after 48 hrs by sulforhodamine B assay; type: functional; design: scale not given: the % may be the effect or the level left; how it was run: as §1
786-0 = assay: Growth inhibition of human 786-0 cells assessed as cell growth at 1 M after 48 hrs by sulforhodamine B assay; type: functional; design: scale not given: the % may be the effect or the level left; how it was run: as §1
SF-295 = assay: Growth inhibition of human SF295 cells assessed as cell growth at 1 M after 48 hrs by sulforhodamine B assay; type: functional; design: scale not given: the % may be the effect or the level left; how it was run: as §2
K562 = assay: Growth inhibition of human K562 cells assessed as cell growth at 1 M after 48 hrs by sulforhodamine B assay; type: functional; design: scale not given: the % may be the effect or the level left; how it was run: as §1
HOP-62 = assay: Growth inhibition of human HOP62 cells assessed as cell growth at 1 M after 48 hrs by sulforhodamine B assay; type: functional; design: scale not given: the % may be the effect or the level left; how it was run: as §1
Escherichia coli = assay: Antimicrobial activity against Escherichia coli at 1 to 5 ug/ml by agar well diffusion method; type: functional
How it was run: (§3)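 Agar well diffusion against bacteria and fungi. Inhibition zone is scored beyond the control: ++ 0.6–1.0 cm, + 0.1–0.5 cm, 0 no inhibition.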

OVCAR-3 = assay: Growth inhibition of human OVCAR3 cells assessed as cell growth at 1 M after 48 hrs by sulforhodamine B assay; type: functional; design: scale not given: the % may be the effect or the level left; how it was run: as §1
OVCAR-5 = assay: Growth inhibition of human OVCAR5 cells assessed as cell growth at 1 M after 48 hrs by sulforhodamine B assay; type: functional; design: scale not given: the % may be the effect or the level left; how it was run: as §1
UACC-62 = assay: Growth inhibition of human UACC62 cells assessed as cell growth at 1 M after 48 hrs by sulforhodamine B assay; type: functional; design: scale not given: the % may be the effect or the level left; how it was run: as §2
IGROV-1 = assay: Growth inhibition of human IGROV1 cells assessed as cell growth at 1 M after 48 hrs by sulforhodamine B assay; type: functional; design: scale not given: the % may be the effect or the level left; how it was run: as §1
SF-539 = assay: Growth inhibition of human SF539 cells assessed as cell growth at 1 M after 48 hrs by sulforhodamine B assay; type: functional; design: scale not given: the % may be the effect or the level left; how it was run: as §2
NCI-H23 = assay: Growth inhibition of human NCI-H23 cells assessed as cell growth at 1 M after 48 hrs by sulforhodamine B assay; type: functional; design: scale not given: the % may be the effect or the level left; how it was run: as §1
Malme-3M = assay: Growth inhibition of human MALME-3M cells assessed as cell growth at 1 M after 48 hrs by sulforhodamine B assay; type: functional; design: scale not given: the % may be the effect or the level left; how it was run: as §1
A498 = assay: Growth inhibition of human A498 cells assessed as cell growth at 1 M after 48 hrs by sulforhodamine B assay; type: functional; design: scale not given: the % may be the effect or the level left; how it was run: as §1
Aspergillus fumigatus = assay: Antimicrobial activity against Aspergillus fumigatus at 1 to 5 ug/ml by agar well diffusion method; type: functional; how it was run: as §3
HCT-116 = assay: Growth inhibition of human HCT116 cells assessed as cell growth at 1 M after 48 hrs by sulforhodamine B assay; type: functional; design: scale not given: the % may be the effect or the level left; how it was run: as §1
SK-MEL-2 = assay: Growth inhibition of human SK-MEL-2 cells assessed as cell growth at 1 M after 48 hrs by sulforhodamine B assay; type: functional; design: scale not given: the % may be the effect or the level left; how it was run: as §2
Rattus norvegicus = species: Rattus norvegicus; assay: Acute toxicity in albino rat; type: organism-based; conditions: in vivo
How it was run: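 Male albino rats received injections of increasing doses. LD50 and LD90, the doses killing 50% and 90% of the animals, were calculated by the Austen and Brocklehurst method.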

HOP-92 = assay: Growth inhibition of human HOP92 cells assessed as cell growth at 1 M after 48 hrs by sulforhodamine B assay; type: functional; design: scale not given: the % may be the effect or the level left; how it was run: as §1
Staphylococcus aureus = assay: Antimicrobial activity against Staphylococcus aureus at 1 to 5 ug/ml by agar well diffusion method; type: functional; how it was run: as §3
[2] = Growth inhibition of human […] cells assessed as cell growth at 1 M after 48 hrs by sulforhodamine B assay; type: functional; design: scale not given: the % may be the effect or the level left; how it was run: as §1
SNB-19 = assay: Growth inhibition of human SNB19 cells assessed as cell growth at 1 M after 48 hrs by sulforhodamine B assay; type: functional; design: scale not given: the % may be the effect or the level left; how it was run: as §2
SNB-75 = assay: Growth inhibition of human SNB75 cells assessed as cell growth at 1 M after 48 hrs by sulforhodamine B assay; type: functional; design: scale not given: the % may be the effect or the level left; how it was run: as §2
M14 = assay: Growth inhibition of human M14 cells assessed as cell growth at 1 M after 48 hrs by sulforhodamine B assay; type: functional; design: scale not given: the % may be the effect or the level left; how it was run: as §1
LOX IMVI = assay: Growth inhibition of human LOXIMVI cells assessed as cell growth at 1 M after 48 hrs by sulforhodamine B assay; type: functional; design: scale not given: the % may be the effect or the level left; how it was run: as §1
[3] = test system: Syncephalastrum racemosum; assay: Antimicrobial activity against Syncephalastrum racemosum at 1 to 5 ug/ml by agar well diffusion method; type: functional; how it was run: as §3
PC-3 = assay: Growth inhibition of human PC3 cells assessed as cell growth at 1 M after 48 hrs by sulforhodamine B assay; type: functional; design: scale not given: the % may be the effect or the level left; how it was run: as §1
RXF 393 = assay: Growth inhibition of human RXF393 cells assessed as cell growth at 1 M after 48 hrs by sulforhodamine B assay; type: functional; design: scale not given: the % may be the effect or the level left; how it was run: as §2
HCC 2998 = assay: Growth inhibition of human HCC2998 cells assessed as cell growth at 1 M after 48 hrs by sulforhodamine B assay; type: functional; design: scale not given: the % may be the effect or the level left; how it was run: as §1
CAKI-1 = assay: Growth inhibition of human Caki1 cells assessed as cell growth at 1 M after 48 hrs by sulforhodamine B assay; type: functional; design: scale not given: the % may be the effect or the level left; how it was run: as §1
SF-268 = assay: Growth inhibition of human SF268 cells assessed as cell growth at 1 M after 48 hrs by sulforhodamine B assay; type: functional; design: scale not given: the % may be the effect or the level left; how it was run: as §2
SK-MEL-5 = assay: Growth inhibition of human SK-MEL-5 cells assessed as cell growth at 1 M after 48 hrs by sulforhodamine B assay; type: functional; design: scale not given: the % may be the effect or the level left; how it was run: as §2
NCI/ADR-RES = assay: Growth inhibition of human NCI/ADR-RES cells assessed as cell growth at 1 M after 48 hrs by sulforhodamine B assay; type: functional; design: scale not given: the % may be the effect or the level left; how it was run: as §1
A549 = assay: Growth inhibition of human A549 cells assessed as cell growth at 1 M after 48 hrs by sulforhodamine B assay; type: functional; design: scale not given: the % may be the effect or the level left; how it was run: as §1
Bacillus subtilis = assay: Antimicrobial activity against Bacillus subtilis at 1 to 5 ug/ml by agar well diffusion method; type: functional; how it was run: as §3

Cc1cc(=O)[nH]c(/C(=N/Nc2ccccc2)C(=O)c2ccc(Cl)cc2)n1
Activity (MCF7): 90.11% | Activity (ACHN): 110.63% | Activity (SN12C): 93.24% | Activity (OVCAR-8): 92.85% | Activity [1]: 83.59% | Activity (OVCAR-4): 110.81% | Activity (786-0): 82.24% | Activity (SF-295): 75.72% | Activity (K562): 52.73% | Activity (HOP-62): 104.07% | diameter of the inhibition zone (DIZ) (Escherichia coli): 0.6 cm | Activity (OVCAR-3): 97.53% | Activity (OVCAR-5): 117.08% | Activity (UACC-62): 91.99% | Activity (IGROV-1): 17.65% | Activity (SF-539): 92.33% | Activity (NCI-H23): 105.18% | Activity (Malme-3M): 113.86% | Activity (A498): 83.96% | diameter of the inhibition zone (DIZ) (Aspergillus fumigatus): 0 cm | Activity (HCT-116): 86.88% | Activity (SK-MEL-2): 102.42% | LD50 (Rattus norvegicus): 2111.22 µg/kg | LD90 (Rattus norvegicus): 3.24592 mg/kg | Activity (HOP-92): 88.71% | diameter of the inhibition zone (DIZ) (Staphylococcus aureus): 0 cm | Activity [2]: 96.57% | Activity (SNB-19): 95.47% | Activity (SNB-75): 128.46% | Activity (M14): 97.08% | Activity (LOX IMVI): 98.95% | diameter of the inhibition zone (DIZ) [3]: 0 cm | Activity (PC-3): 92.58% | Activity (RXF 393): 28.48% | Activity (HCC 2998): 109.1% | Activity (CAKI-1): 103.86% | Activity (SF-268): 117.24% | Activity (SK-MEL-5): 92.44% | Activity (NCI/ADR-RES): 105.88% | Activity (A549): 92.54% | diameter of the inhibition zone (DIZ) (Bacillus subtilis): 0 cm

Cc1ccc(N/N=C(\C(=O)c2ccc(Cl)cc2)c2nc(C)cc(=O)[nH]2)cc1
Activity (MCF7): 91.01% | Activity (ACHN): 99.08% | Activity (SN12C): 99.97% | Activity (OVCAR-8): 100.7% | Activity [1]: 99.88% | Activity (OVCAR-4): 116.35% | Activity (786-0): 82.91% | Activity (SF-295): 90.05% | Activity (K562): 91.74% | Activity (HOP-62): 94.24% | diameter of the inhibition zone (DIZ) (Escherichia coli): 0.6 cm | Activity (OVCAR-3): 95.76% | Activity (OVCAR-5): 121.85% | Activity (UACC-62): 90.8% | Activity (IGROV-1): 7.59% | Activity (SF-539): 85.29% | Activity (NCI-H23): 111.33% | Activity (Malme-3M): 126.09% | Activity (A498): 107.77% | diameter of the inhibition zone (DIZ) (Aspergillus fumigatus): 0 cm | Activity (HCT-116): 86.94% | Activity (SK-MEL-2): 95.33% | LD50 (Rattus norvegicus): 2663 µg/kg | LD90 (Rattus norvegicus): 4.35687 mg/kg | Activity (HOP-92): 90.99% | diameter of the inhibition zone (DIZ) (Staphylococcus aureus): 0 cm | Activity [2]: 85.08% | Activity (SNB-19): 103.64% | Activity (SNB-75): 115.66% | Activity (M14): 82.73% | Activity (LOX IMVI): 92.62% | diameter of the inhibition zone (DIZ) [3]: 0 cm | Activity (PC-3): 95.01% | Activity (RXF 393): 40.73% | Activity (HCC 2998): 115.84% | Activity (CAKI-1): 112.71% | Activity (SF-268): 107.28% | Activity (SK-MEL-5): 82.48% | Activity (NCI/ADR-RES): 102.57% | Activity (A549): 100.03% | diameter of the inhibition zone (DIZ) (Bacillus subtilis): 0 cm
